Converted amounts (≈) assume the structure as drawn.
Experiments:
Staphylococcus aureus [1] = assay: In vitro minimum inhibitory concentration against Staphylococcus aureus Oxford; type: functional; settings: Staphylococcus aureus; read-out: MIC
Staphylococcus aureus [2] = assay: In vivo antibacterial activity against Staphylococcus aureus after intravenous administration (10 mg/kg) in mice using (MTT) mouse thigh test
[3] = In vivo antibacterial activity against Staphylococcus aureus after intravenous administration (5 mg/kg) in mice using (MTT) mouse thigh test
Enterococcus faecalis = assay: In vitro minimum inhibitory concentration against Enterococcus faecalis; type: functional
Summary of the method: (§1)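 Agar dilution per NCCLS protocol with doubling dilutions from 128 to 0.008 mg/L, incubated at 37 °C. Strains came from an in-house culture collection. MIC reported in mg/L.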

Staphylococcus aureus [4] = assay: In vitro minimum inhibitory concentration against coagulase negative Staphylococcus aureus methicillin resistant (CNSMR); type: functional
Staphylococcus aureus [5] = assay: In vitro minimum inhibitory concentration against Staphylococcus aureus MRQR; type: functional
Streptococcus pyogenes = assay: In vitro minimum inhibitory concentration against Streptococcus pyogenes penicillin sensitive; type: functional; summary of the method: as §1

Row | SMILES | MIC (Staphylococcus aureus [1]) [mg/L] | Activity (Staphylococcus aureus [2]) | Activity [3] | MIC (Enterococcus faecalis) [mg/L] | MIC (Staphylococcus aureus [4]) [mg/L] | MIC (Staphylococcus aureus [5]) [mg/L] | MIC (Streptococcus pyogenes) [mg/L]
1 | O=C(C(CO)Cn1cncn1)N1CC=C(c2c(F)cc(N3C[C@H](COc4ccon4)OC3=O)cc2F)CC1 (some centres undefined) | 0.5 (≈ 0.943 µM) | 0.5 | 0.25 | 2 (≈ 3.77 µM) | 1 (≈ 1.89 µM) | 1 (≈ 1.89 µM) | 1 (≈ 1.89 µM)
2 | O=CN1CC=C(c2c(F)cc(N3C[C@H](COc4ccon4)OC3=O)cc2F)CC1 | 0.25 (≈ 0.617 µM) | 0.43 | -0.01 | 1 (≈ 2.47 µM) | 0.5 (≈ 1.23 µM) | 0.5 (≈ 1.23 µM) | 0.5 (≈ 1.23 µM)
3 | CS(=O)(=O)C[C@@H](O)C(=O)N1CC=C(c2c(F)cc(N3C[C@H](COc4ccon4)OC3=O)cc2F)CC1 | 0.25 (≈ 0.474 µM) | 1.42 | 1.02 | 0.5 (≈ 0.948 µM) | 0.25 (≈ 0.474 µM) | 0.25 (≈ 0.474 µM) | 0.5 (≈ 0.948 µM)
4 | O=C(C(CO)Cn1ccnc1)N1CC=C(c2c(F)cc(N3C[C@H](COc4ccon4)OC3=O)cc2F)CC1 (some centres undefined) | 1 (≈ 1.89 µM) | – | – | 2 (≈ 3.78 µM) | 2 (≈ 3.78 µM) | 2 (≈ 3.78 µM) | 1 (≈ 1.89 µM)
5 | Cc1no[n+]([O-])c1OC[C@H]1CN(c2ccc(C3=CCOCC3)c(F)c2)C(=O)O1 | 1 (≈ 2.56 µM) | 0.2 | 0.03 | 2 (≈ 5.11 µM) | 2 (≈ 5.11 µM) | 2 (≈ 5.11 µM) | 4 (≈ 10.2 µM)
6 | O=C([C@H](O)CO)N1CC=C(c2c(F)cc(N3C[C@H](COc4ccon4)OC3=O)cc2F)CC1 | 0.25 (≈ 0.537 µM) | 0.55 | – | 0.5 (≈ 1.07 µM) | 0.5 (≈ 1.07 µM) | 0.25 (≈ 0.537 µM) | 0.25 (≈ 0.537 µM)
7 | O=C1O[C@@H](COc2ccon2)CN1c1ccc(C2=CCOCC2)c(F)c1 | 0.5 (≈ 1.39 µM) | 0.06 | -0.07 | 1 (≈ 2.78 µM) | 0.5 (≈ 1.39 µM) | 0.5 (≈ 1.39 µM) | 0.5 (≈ 1.39 µM)
8 | O=C1O[C@@H](COc2cccnc2)CN1c1ccc(C2=CCOCC2)c(F)c1 | 4 (≈ 10.8 µM) | – | – | 8 (≈ 21.6 µM) | 4 (≈ 10.8 µM) | 4 (≈ 10.8 µM) | 8 (≈ 21.6 µM)
9 | O=C(CO)N1CC=C(c2ccc(N3C[C@H](COc4ccon4)OC3=O)cc2F)CC1 | 0.25 (≈ 0.599 µM) | 1.2 | 0.71 | 1 (≈ 2.4 µM) | 0.5 (≈ 1.2 µM) | 0.5 (≈ 1.2 µM) | 0.5 (≈ 1.2 µM)
10 | CS(=O)(=O)c1ccc(N2C[C@H](COc3nccs3)OC2=O)cc1F | 16 (≈ 43 µM) | – | – | 32 (≈ 85.9 µM) | 32 (≈ 85.9 µM) | 16 (≈ 43 µM) | 16 (≈ 43 µM)
11 | N#Cc1ccc(OC[C@H]2CN(c3ccc(C4=CCOCC4)c(F)c3)C(=O)O2)nc1 | > 128 | – | – | > 128 | – | > 128 | > 128
12 | CC(O)C(=O)N1CC=C(c2c(F)cc(N3C[C@H](COc4ccon4)OC3=O)cc2F)CC1 (single isomer, unassigned) | 0.5 (≈ 1.11 µM) | 1.02 | 0.49 | 1 (≈ 2.23 µM) | 0.5 (≈ 1.11 µM) | 0.5 (≈ 1.11 µM) | 1 (≈ 2.23 µM)
13 | CC(=O)N1CC=C(c2ccc(N3C[C@H](COc4ccon4)OC3=O)cc2F)CC1 | 0.5 (≈ 1.25 µM) | 0.81 | 0.17 | 1 (≈ 2.49 µM) | 0.5 (≈ 1.25 µM) | 0.5 (≈ 1.25 µM) | 1 (≈ 2.49 µM)
14 | O=C(C(CO)CO)N1CC=C(c2c(F)cc(N3C[C@H](COc4ccon4)OC3=O)cc2F)CC1 | 0.5 (≈ 1.04 µM) | 0.41 | 0.37 | 1 (≈ 2.09 µM) | 0.5 (≈ 1.04 µM) | 0.5 (≈ 1.04 µM) | 0.5 (≈ 1.04 µM)
15 | Cc1cc(OC[C@H]2CN(c3cc(F)c(C4=CCN(C(=O)[C@@H](O)CO)CC4)c(F)c3)C(=O)O2)on1 | 1 (≈ 2.09 µM) | – | – | 2 (≈ 4.17 µM) | 1 (≈ 2.09 µM) | 2 (≈ 4.17 µM) | 2 (≈ 4.17 µM)
16 | O=C([C@@H](O)CO)N1CC=C(c2ccc(N3C[C@H](COc4ccon4)OC3=O)cc2F)CC1 | 0.25 (≈ 0.559 µM) | 1.04 | 0.63 | 1 (≈ 2.24 µM) | 0.5 (≈ 1.12 µM) | 0.5 (≈ 1.12 µM) | 0.5 (≈ 1.12 µM)
17 | Cc1ccnc(OC[C@H]2CN(c3ccc(C4=CCOCC4)c(F)c3)C(=O)O2)c1 | 2 (≈ 5.2 µM) | – | – | 4 (≈ 10.4 µM) | 2 (≈ 5.2 µM) | 2 (≈ 5.2 µM) | 4 (≈ 10.4 µM)
18 | C[C@H](O)C(=O)N1CC=C(c2c(F)cc(N3C[C@H](COc4ccon4)OC3=O)cc2F)CC1 | 0.5 (≈ 1.11 µM) | 1.16 | 0.64 | 1 (≈ 2.23 µM) | 0.5 (≈ 1.11 µM) | 0.5 (≈ 1.11 µM) | 1 (≈ 2.23 µM)
19 | O=C([C@@H](O)CS(=O)(=O)CCO)N1CC=C(c2c(F)cc(N3C[C@H](COc4ccon4)OC3=O)cc2F)CC1 | 0.25 (≈ 0.448 µM) | 0.32 | 0.1 | 0.5 (≈ 0.897 µM) | 0.25 (≈ 0.448 µM) | 0.5 (≈ 0.897 µM) | 0.25 (≈ 0.448 µM)
20 | O=C1O[C@@H](COc2ncccn2)CN1c1ccc(C2=CCOCC2)c(F)c1 | 16 (≈ 43.1 µM) | – | – | 64 (≈ 172 µM) | 16 (≈ 43.1 µM) | 16 (≈ 43.1 µM) | 32 (≈ 86.2 µM)

From ChEMBL document CHEMBL1136453, “New classes of antibacterial oxazolidinones with C-5, methylene O-linked heterocyclic side chains” (2003)
